Test results from ChEMBL document CHEMBL4011604, “Bishomoisoprenoid triazole bisphosphonates as inhibitors of geranylgeranyl diphosphate synthase” (Bioorg Med Chem, 2017).
Calls of active or inactive are those of the source. The calls are words filed in the database; no cut-off is given here.

What was measured:
[1] = target: T1, Geranylgeranyl transferase type I (Homo sapiens) (UniProt P49354+P53609); assay: Inhibition of GGTase1 in human RPMI8226 cells assessed as decrease in Rap1a geranylgeranylation after 48 hrs by Western blot method; format: cell-based
Method in brief: (§1)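 RPMI-8226 myeloma cells exposed 48 h to varying compound concentrations, lovastatin 10 μM as positive control. Whole-cell lysate made in RIPA buffer with protease/phosphatase inhibitors, protein by BCA; equal protein run on SDS-PAGE, blotted to PVDF, probed with antibody recognising only unmodified Rap1a, β-tubulin as loading control, HRP secondary with ECL detection.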

[2] = target: T2, Geranylgeranyl pyrophosphate synthase (Homo sapiens, UniProt O95749); assay: Inhibition of recombinant GGDPS (unknown origin) using FPP as substrate pretreated for 10 mins followed by substrate addition after 30 mins in presence of [14C]-IPP by liquid scintillation counting analysis
T2 sequence (O95749 whole entry): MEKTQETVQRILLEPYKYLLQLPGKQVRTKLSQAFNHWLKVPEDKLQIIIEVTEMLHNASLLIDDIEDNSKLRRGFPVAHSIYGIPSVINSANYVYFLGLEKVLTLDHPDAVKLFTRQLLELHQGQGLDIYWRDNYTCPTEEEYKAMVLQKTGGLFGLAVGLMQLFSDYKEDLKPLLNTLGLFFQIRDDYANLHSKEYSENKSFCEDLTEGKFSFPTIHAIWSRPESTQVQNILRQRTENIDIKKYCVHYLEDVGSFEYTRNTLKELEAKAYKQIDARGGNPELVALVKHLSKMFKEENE
Method in brief: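 Recombinant GGDPS from a commercial source; compounds tested in duplicate at multiple concentrations, three independent experiments. IC50 values from concentration-response curves by Chou–Talalay median-effect analysis.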

Homo sapiens [3] = species: Homo sapiens; assay: Inhibition of Rab GGTase2 in human RPMI8226 cells assessed as decrease in Rab GTPase geranylgeranylation by measuring accumulation of intracellular lambda light chain after 48 hrs by ELISA; format: cell-based
Method in brief: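 RPMI-8226 cells treated 48 h with varying compound concentrations (lovastatin 10 μM control). Intracellular lambda light chain in whole-cell lysate quantified by human lambda ELISA, normalised to total protein (BCA), expressed as percent of untreated control; mean + SD, n=3; unpaired two-tailed t-test, p < 0.05.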

Homo sapiens [4] = species: Homo sapiens; assay: Inhibition of Rab GGTase2 in human RPMI8226 cells assessed as decrease in Rab6 geranylgeranylation after 48 hrs by western blot analysis; format: cell-based
Method in brief: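 RPMI-8226 cells, 48 h with varying compound concentrations, lovastatin 10 μM as control. Cells lysed with Triton X-114; detergent (membrane) fraction immunoblotted for Rab6 with calnexin loading control. Rab6 band densitometry normalised to calnexin, then to untreated cells (relative intensity).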

Homo sapiens [5] = species: Homo sapiens; assay: Inhibition of Rab GGTase2 in human RPMI8226 cells assessed as decrease in Rab6 geranylgeranylation at 5 to 50 uM after 48 hrs by western blot analysis; format: cell-based
Method in brief: (§2)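 Membrane-bound Rab6 measured in RPMI-8226 cells treated 48 h (lovastatin 10 μM positive control). Cells lysed with Triton X-114 and the detergent (membrane) fraction immunoblotted for Rab6, with calnexin as loading control. Densitometry gives Rab6/calnexin relative to untreated cells.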

Homo sapiens [6] = species: Homo sapiens; assay: Inhibition of Rab GGTase2 in human RPMI8226 cells assessed as decrease in Rab GTPase geranylgeranylation by measuring accumulation of intracellular lambda light chain at 0.1 to 50 uM after 48 hrs by ELISA; format: cell-based
Method in brief: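 Intracellular lambda light chain in RPMI-8226 cells after 48 h incubation with compounds (lovastatin 10 μM positive control). Quantified by human lambda light chain ELISA on whole-cell lysate and normalised to BCA total protein. Results given as percent of untreated control, mean + SD, n=3. Significance by unpaired two-tailed t-test, p < 0.05.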

[7] = Inhibition of recombinant rat FTase using FDP as substrate measured after 1 hr by dansyl-GCVLS dye based fluorescence assay
Method in brief: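 Recombinant FTase 18 nM started reactions in 50 mM HEPPSO, 5 mM TCEP-HCl, 5 mM MgCl2 with 10 μM FDP and 5 μM dansyl-GCVLS, 30 °C for 1 h, with or without compound. Peptide prenylation followed as rise in dansyl fluorescence (ex 340 / em 520 nm) over time. IC50 by Chou–Talalay analysis.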

[8] = target: T3, Farnesyl pyrophosphate synthase (Homo sapiens, UniProt P14324); assay: Inhibition of recombinant FDPS (unknown origin) using GPP as substrate pretreated for 10 mins followed by substrate addition after 30 mins in presence of [14C]-IPP by liquid scintillation counting method
T3 sequence (P14324 whole entry): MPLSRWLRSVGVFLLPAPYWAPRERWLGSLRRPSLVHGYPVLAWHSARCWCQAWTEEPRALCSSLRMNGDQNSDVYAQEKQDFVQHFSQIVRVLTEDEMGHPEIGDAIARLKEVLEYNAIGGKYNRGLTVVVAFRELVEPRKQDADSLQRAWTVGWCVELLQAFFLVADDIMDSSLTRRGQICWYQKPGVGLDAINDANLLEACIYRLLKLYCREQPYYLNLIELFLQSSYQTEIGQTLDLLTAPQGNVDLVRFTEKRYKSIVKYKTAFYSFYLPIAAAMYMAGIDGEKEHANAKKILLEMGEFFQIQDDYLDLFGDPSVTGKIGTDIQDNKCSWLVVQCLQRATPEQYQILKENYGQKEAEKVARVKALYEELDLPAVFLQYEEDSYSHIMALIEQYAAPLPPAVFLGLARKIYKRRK
Method in brief: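 Recombinant FDPS assayed by a previously described method, each concentration in duplicate, three independent experiments. IC50 derived from concentration-response curves by Chou–Talalay median-effect analysis.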

[9] = target: T1, Geranylgeranyl transferase type I (Homo sapiens); assay: Inhibition of GGTase1 in human RPMI8226 cells assessed as decrease in Rap1a geranylgeranylation at 0.1 to 50 uM after 48 hrs by Western blot method; format: cell-based
Method in brief: as §1, with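 “test compounds over a range of” for “varying compound”, “Whole-cell” for “Whole-cell lysate made in”, “lysates” for “buffer”, “SDS-PAGE and immunoblotted” for “SDS-PAGE, blotted to PVDF, probed”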

[10] = target: geranylgeranyltransferase type-I (Rattus norvegicus, UniProt P53610+Q04631); assay: Inhibition of recombinant rat GGTase1 expressed in Escherichia coli using GGDP as substrate measured after 2 hrs by dansyl-GCVLS dye based fluorescence assay
Method in brief: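 Recombinant GGTase I 24 nM added to 50 mM HEPPSO, 5 mM TCEP-HCl containing 10 μM GGDP and 5 μM dansyl-GCVLS. Incubated 2 h at 30 °C with or without compound, with prenylation tracked as dansyl fluorescence increase (ex 340 / em 520 nm) over time. IC50 from Chou–Talalay curve fitting.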

Homo sapiens [11] = species: Homo sapiens; assay: Inhibition of Rab GGTase2 in human RPMI8226 cells assessed as disruption of Rab6 geranylgeranylation at 1 to 10 uM after 48 hrs by western blot analysis; format: cell-based; method in brief: as §2
[12] = target: T1, Geranylgeranyl transferase type I (Homo sapiens); assay: Inhibition of GGTase1 in human RPMI8226 cells assessed as decrease in Rap1a geranylgeranylation at 0.5 uM after 48 hrs by Western blot method; format: cell-based
Method in brief: as §1, with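 “test compounds over a range of” for “varying compound”, “Whole-cell” for “Whole-cell lysate made in”, “lysates” for “buffer”, “SDS-PAGE and immunoblotted” for “SDS-PAGE, blotted to PVDF, probed”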

SMILES	INH [1]	IC50 [2]	INH (Homo sapiens [3])	INH (Homo sapiens [4])	inhibition (Homo sapiens [5])	inhibition (Homo sapiens [6])	IC50 [7]	IC50 [8]	inhibition [9]	IC50 [10]	inhibition (Homo sapiens [11])	inhibition [12]
CC(C)=CCC/C(C)=C/CCn1cc(CC(P(=O)(O)O)P(=O)(O)O)nn1	0.09 µM	170 nM	0.09 µM	0.09 µM								
CC(C)=CCC/C(C)=C/CCCn1cc(CC(P(=O)(O)O)P(=O)(O)O)nn1					Active	Active	> 100 µM	33.3 µM	Active	> 100 µM		
CC(C)=CCCCn1cc(CC(P(=O)(O)O)P(=O)(O)O)nn1		3600 nM			Active	Active	> 100 µM	> 100 µM	Active	> 100 µM		
CC(C)=CCC/C(C)=C\CCCn1cc(CC(P(=O)(O)O)P(=O)(O)O)nn1						Active	> 100 µM	29.8 µM		> 100 µM	Active	Active
